According to paper PMC10739677 (Chembiochem : a European journal of chemical biology, 2023):

Assays:
[1] = target: T1, GCL (pure human recombinant GCLC and GCLM) (Homo sapiens, UniProt P48506+P48507); assay: GCL functional assay; type: biochemical
T1 sequence (P48507 1-274): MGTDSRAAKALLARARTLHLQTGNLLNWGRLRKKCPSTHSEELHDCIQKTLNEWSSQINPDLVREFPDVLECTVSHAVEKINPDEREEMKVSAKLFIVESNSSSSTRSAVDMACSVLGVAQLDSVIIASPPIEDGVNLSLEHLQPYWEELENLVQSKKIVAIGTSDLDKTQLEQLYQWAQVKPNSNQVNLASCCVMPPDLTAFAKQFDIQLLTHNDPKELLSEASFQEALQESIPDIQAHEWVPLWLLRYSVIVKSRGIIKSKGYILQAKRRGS
T1 sequence (P48506 1-637): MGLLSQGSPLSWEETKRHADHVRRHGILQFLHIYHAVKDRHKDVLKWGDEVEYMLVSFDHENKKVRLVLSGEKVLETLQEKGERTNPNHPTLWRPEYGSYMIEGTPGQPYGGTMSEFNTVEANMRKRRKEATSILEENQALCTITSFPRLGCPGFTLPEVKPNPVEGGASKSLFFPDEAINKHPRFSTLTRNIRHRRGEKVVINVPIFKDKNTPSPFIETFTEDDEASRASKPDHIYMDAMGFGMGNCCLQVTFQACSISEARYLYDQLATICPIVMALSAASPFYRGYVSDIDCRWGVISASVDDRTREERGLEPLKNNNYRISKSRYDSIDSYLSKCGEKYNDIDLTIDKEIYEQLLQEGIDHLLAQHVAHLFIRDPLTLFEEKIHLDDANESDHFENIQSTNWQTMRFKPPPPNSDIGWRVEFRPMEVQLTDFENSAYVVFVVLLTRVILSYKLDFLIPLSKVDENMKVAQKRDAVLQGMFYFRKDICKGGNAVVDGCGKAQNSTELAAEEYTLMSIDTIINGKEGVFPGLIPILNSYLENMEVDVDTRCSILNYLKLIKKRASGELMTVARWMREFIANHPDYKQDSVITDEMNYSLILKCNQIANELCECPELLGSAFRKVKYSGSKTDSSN

pure human GCLM protein = target: T2, pure human GCLM protein (Homo sapiens, UniProt P48507); assay: Gel-based ABPP; type: binding
T2 sequence (P48507 1-274): T1 sequence (P48507 1-274)
Summary of the method: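 Pure recombinant human GCLM (0.1 μg in 50 μL PBS) treated for 30 min at 37 °C with alkyne probe (10–100 μM final) or DMSO. In the competition format, protein is first preincubated with test compound for 30 min at 37 °C, then labelled with probe (50 μM final) for 2 h at 37 °C. Rhodamine-azide (1 μM final) appended by CuAAC, then reducing SDS-PAGE and in-gel fluorescence; silver stain confirms loading.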

A2780 cells = assay: Ferrostatin rescue experiment; type: cell-based, human; conditions: Ferrostatin-1 2 μM with EN25 50μM, A2780, 48 hr, Hoechst staining
[2] = system: A2780 ARID1A-negative ovarian cancer cells; assay: Cell viability by Hoechst staining, A2780; type: cell-based, human; conditions: Hoechst staining at 24 hr
Summary of the method: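 A2780 cells seeded at 6,000/well in 96-well plates and left to adhere overnight, then dosed with test compound or DMSO vehicle for 24 hr. Fixed and stained with 10% formalin plus Hoechst 33342 for 15 min in the dark at room temperature, then washed three times with PBS before fluorescence reading. Expressed as percentage of DMSO control, mean ± sem, n=6 biologically independent replicates.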

[3] = system: RMG-1 ARID1A-positive ovarian cancer cells; assay: Cell viability by Hoechst staining, RMG-1; type: cell-based, human; conditions: Hoechst staining at 24 hr
[4] = system: GSH levels in A2780 cells; assay: LC-MS/MS quantification of GSH levels, A2780; type: cell-based, human; conditions: SRM LC-MS/MS 4hr post treatment
[5] = system: GSH levels in RMG-1 cells; assay: LC-MS/MS quantification of GSH levels, RMG-1; type: cell-based, human; conditions: SRM LC-MS/MS 4hr post treatment
[6] = target: T3, GCLM C114 (pure human GCLM and GCLC) (Homo sapiens, UniProt P48507); assay: LC-MS/MS analysis of EN25 adduct on GCL complex; type: binding; conditions: EN25 50 μM, 30 min at 37°C; tryptic digest LC-MS/MS
T3 sequence (P48507 1-274): T1 sequence (P48507 1-274)
T3 sequence (P48506 1-637 partner): T1 sequence (P48506 1-637)

[7] = system: cysteines within proteins in A2780 cells; assay: isoTOP-ABPP cysteine chemoproteomic profiling; type: cell-based, human; conditions: A2780 cells treated 90 min; IA-alkyne 100 μM
siGCLM A2780 cells = assay: Cell viability after GCLM knockdown; type: cell-based, human; conditions: siGCLM vs siControl A2780, 24 hr treatment, Hoechst staining

Compound | IC50 [1] [µM] | covalent labeling of GCLM (pure human GCLM protein; in-gel fluorescence after CuAAC with rhodamine-azide) | rescue of EN25-mediated cell viability impairment (A2780 cells) | cell viability impairment [2] | cell viability impairment [3] | GSH levels [4] | GSH levels [5] | site of covalent modification on GCL complex [6] | competition of EN25-alkyne labeling of GCLM (pure human GCLM protein; pre-incubation 30 min at 37°C, then EN25-alkyne 50 μM for 2 h) | proteome-wide selectivity: potential off-targets [7] | cell viability impairment upon GCLM knockdown (siGCLM A2780 cells)
C#CCOc1ccc(-c2ccc(CNC(=O)c3ccc(CNC(=O)C=C)cc3)cc2)cc1 [EN25-alkyne] | 3.6 | showed covalent labeling of GCLM | – | – | – | – | – | – | – | – | –
CCOC(=O)c1ccc(NC2CCCCC2)c(N)c1 [ferrostatin, Ferrostatin-1] | – | – | attenuated the cell viability impairments conferred by EN25 treatment | – | – | – | – | – | – | – | –
C=CC(=O)NCc1ccc(C(=O)Nc2ccc(Sc3ccc(C)c(C)c3)cc2)cc1 [EN25] | 16 | – | – | more sensitive A2780 cancer cell line | RMG-1 cancer cells showed resistance to EN25-mediated cell viability impairments | significantly lowered GSH levels in A2780 cancer cells | no changes observed in RMG-1 cells | selective and covalent EN25 modification of C114 on GCLM | dose-responsive competition of this labeling by EN25 | nine potential off-targets of EN25 out of >5000 cysteines | GCLM knockdown with siRNA conferred hypersensitivity to EN25-mediated cell viability impairments
